PolyA inhibitor: yeast polyadenylation inhibition; AID 1875; 300,000 compounds, 0.02% hits; activity score, % at 12 µM; S. cerevisiae SKY197-pL101 polyadenylation reporter, beta-gal luminescence; efflux-impaired pdr1/pdr3 knockout yeast; score 100 = 6 SD above DMSO;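 active = lowest replicate activity score at least 50, where 100 means six control SD above control mean; inconclusive = lowest score under 50 but half or more replicates reach 50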;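 also: yeast exposed to compound for 9 h at 30 °C; higher score means more reporter readthrough which indicates perturbed polyadenylation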
AHR act: activates the human aryl hydrocarbon receptor; P35869; AHR-responsive luciferase reporter cells, luminescence; activation, % at 5 µM; 320,000 compounds, 2.5% hits; in the data active = activation above about 47%;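 also: 0% = vehicle wells and 100% = reference agonist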
STAT3 act-1: activators of IL-6 induced STAT3 signaling. U3A cells, IL-6 STAT3-luciferase reporter, luminescence; 100% = signal with IL-6 EC80 alone. activation (% of control), % at 5.6 µM. 190,000 compounds, 0.91% hits. AID 871;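 active = activation above the screen-wide mean of compound activation plus 3 SD, cut at about 130% in these data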;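 also: 0% = background luminescence of wells with medium and substrate only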
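Material: human STAT1-deficient U3A cells with stable STAT3-luciferase reporter / Probe or stimulus: IL-6 stimulus at 33 ng/mL final / Schedule: 1 h compound pre-exposure, 6 h IL-6 stimulation, 37 °C / Technique: luminescence / Read-out basis: percent of IL-6-only median luminescence / Control set: IL-6-only high control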
Hsp70 act: Hsp70 transcriptional activation, primary screen. HeLa Hsp70 promoter luciferase reporter, luminescence; scaled: vehicle 0, proteasome-inhibitor control 100%. activation, % at 10 µM. 200,000 compounds, 0.04% hits;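 active = activation above the mean across all tested compounds plus 3 SD, cutoff set per campaign, cut at about 5.5% in these data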;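 also: 100% = MG132 at 30 µM as the positive control and 0% = DMSO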
PERK inhibitor: human PERK inhibition, primary cell-based screen; 220,000 compounds, 0.17% hits; AID 1416; CHO PERK-DD fusion, SEAP luminescence translation reporter; Q9NZJ5; inhibition, % at 5.6 µM;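 active = inhibition above the mean inhibition of all tested compounds plus 3 SD, set separately per screening campaign, cut at about 2.9% in these data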;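 also: PERK kinase domain activated by AP20187 dimerizer at 100 nM; 0% = DMSO with dimerizer and 100% = rapamycin at 8.4 µM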
HSF1 inh: HSF1 inhibition; NIH3T3-HGL HSE-luciferase, MG132-induced, luminescence 8 h; active compounds read low; activity change, negative = inhibition, % at 7.5 µM (by protocol); 300,000 compounds, 0.77% hits; AID 2098;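 active = more than half of replicate wells show activity change below -50%, luminescence cut by over half; inconclusive = some wells, but at most half, below -50%; inactive = no replicate well below -50%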;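 also: luciferase reports HSF-1 transcriptional activity via heat shock element; 0% = median of DMSO wells and -100% = zero luminescence signal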
STAT3 act-2: confirmation of STAT3 signaling activators; shares compounds with STAT3 act-1; 1,200 compounds, 64% hits; potentiation (% of control), % at 5.7 µM; U3A STAT3-luciferase reporter, IL-6 potentiation, luminescence; U3A cells lack STAT1; 100 means same as IL-6 alone;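 active = percent activation of the STAT3 luciferase reporter above a set limit taken from the earlier primary screen, cut at about 130% in these data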;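 also: 0% = background signal of medium plus substrate and 100% = median of IL-6 with DMSO wells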
NFkB act 2: counter-screen for STAT3 activators: NF-kappaB activation | activation (% of control), % at 5.7 µM | 1,200 compounds, 11% hits | shares compounds with STAT3 act-1 | human cells, NF-kappaB reporter activation; in the data active = activation above about 120%;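 also: reporter induced by TNF-alpha stimulation; 100% = median of stimulated DMSO wells and 0% = no signal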
STAT1 act STAT3c: counter-screen for STAT3 activators: STAT1 activation; AID 1318; 1,200 compounds, 13% hits; NIH 3T3 STAT1-luciferase reporter, IFN-gamma, luminescence; activation (% of control), % at 5.7 µM; shares compounds with STAT3 act-1;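 active = activation above the solvent-only control well mean plus 3 SD, set per screening run, cut at about 120% in these data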;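 also: 100% = IFN-gamma with DMSO median signal so 100% means no change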
Hsp70 act dose: dose response of Hsp70 transcriptional activators; HeLa hsp70.1pr-luc reporter, luciferase luminescence; AID 1252; calls only at 99 µM; shares compounds with Hsp70 act; 70 compounds, 10% hits;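 active = over 50% activation at some tested dose; inactive = under 50% activation at every tested dose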
AHR act confirm: human AHR activation, confirmation; shares compounds with AHR act; human cells, AHR-responsive luciferase reporter, luminescence; activation, % at 9 µM; 2,300 compounds, 87% hits; in the data active = activation above about 49%;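 also: HepG2 hepatoma cells carrying a DRE-driven firefly luciferase reporter; 0% = vehicle wells and 100% = reference agonist wells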
PXR counter: PXR activation, counter-screen for AHR activators. shares compounds with AHR act. cell-based PXR reporter, luciferase luminescence. activation, % at 11.6 µM. 2,300 compounds, 88% hits; in the data active = activation above about 11%;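 also: human hepatoma DPX-2 cells expressing full-length human PXR; 0% = DMSO and 100% = reference agonist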
Target sequence (O75469 whole entry, looked up): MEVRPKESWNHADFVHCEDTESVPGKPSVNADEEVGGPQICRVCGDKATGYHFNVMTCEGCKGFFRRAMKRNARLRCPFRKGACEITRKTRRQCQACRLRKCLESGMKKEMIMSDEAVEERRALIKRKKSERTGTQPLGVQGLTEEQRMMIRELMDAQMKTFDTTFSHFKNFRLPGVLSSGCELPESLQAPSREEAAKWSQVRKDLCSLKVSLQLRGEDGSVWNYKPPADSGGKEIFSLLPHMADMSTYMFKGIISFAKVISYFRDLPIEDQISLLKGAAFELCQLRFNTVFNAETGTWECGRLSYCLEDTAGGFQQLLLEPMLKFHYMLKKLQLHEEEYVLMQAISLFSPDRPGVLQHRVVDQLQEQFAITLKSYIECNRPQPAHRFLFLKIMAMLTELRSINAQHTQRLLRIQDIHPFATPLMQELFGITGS
Active calls of the source: *; i = inactive; ? = inconclusive; nt = no result given; + = active, no number. Most compounds without a hit are left out; they make up all but 3.6% or so of the library.

SMILES | PolyA inhibitor | AHR act | STAT3 act-1 | Hsp70 act | PERK inhibitor | HSF1 inh | Hsp70 act dose | others
COc1cc(C(=O)NCc2nnc(SCC(=O)Nc3c(C)cc(C)cc3C)o2)cc(OC)c1OC | -9 | 0 | nt | nt | nt | 0 | nt
O=C(CN1C(=O)c2ccccc2C1=O)N1CCN=C1c1ccccc1 | -2 | 0 | nt | nt | -1 | 0 | nt
Clc1nnc(N/N=C/c2ccccc2)c2ccccc12 | -39 | 82* | 159* | 0 | 0 | 21 | nt | STAT3 act-2=163*;NFkB act 2=124*;STAT1 act STAT3c=163*;AHR act confirm=110*;PXR counter=23*
CC(C)(C)C1C/C(=C/c2ccccn2)C(=O)/C(=C/c2ccccn2)C1 (stereo unspecified) | 19 | -3 | 62 | 46* | 0 | -34 | +
Cc1cccc(NC(=O)Nc2cc(C)on2)c1 | -2 | 17 | 94 | 0 | 1 | -2 | nt
COc1ccc(Br)cc1C(=O)Nc1ccccc1-c1ccccc1 | -14 | 82* | 138* | 0 | 0 | 1 | nt | STAT3 act-2=135*;NFkB act 2=102;STAT1 act STAT3c=96;AHR act confirm=76*;PXR counter=13*
Cn1c2ccccc2c2cc(/C=C(\NC(=O)c3ccccc3)C(=O)O)ccc21 | 15 | 13 | nt | nt | 1 | nt | nt
CCOc1ccc(NC(=O)c2ccc(NC(=S)NC3CC3)cc2)cc1 | 10 | 8 | 89 | 9.4* | 0 | 20 | i
C=CCSc1nccc(-c2nn(-c3ccc(C)cc3)ccc2=O)n1 | -8 | 18 | 100 | 17* | -1 | -5 | i
CCN1CCN(C(=O)c2ccc3c(c2)N(Cc2ccccc2)C(=O)c2ccccc2S3=O)CC1 (stereo unspecified) | ? | 1 | nt | nt | nt | -4 | nt
COc1ccc(N=Nc2[nH]c3ccc(C)cc3c2O)cc1 | 4 | 69* | 116 | 5.6* | 1 | -2 | i
Cc1cccc(-c2nc3ccccc3c3nncn23)c1 | -29 | 22 | 108 | 0 | 0 | 6 | nt
CN(C(=O)CCCN1C(=O)c2cccc3cccc(c23)C1=O)c1ccccc1 | 0 | -4 | 101 | 0 | -1 | 0 | nt
N#C/C(=C/c1ccc(N2CCCCCC2)o1)c1ccc(Cl)cc1 | -48 | 1 | 90 | 6.3* | -1 | 90 | i
CC(=O)C[C@@H](O)CC(=O)[C@@H]1OC(=O)[C@H](C)C/C=C\Cc2ccccc21 | nt | -2 | nt | nt | nt | nt | nt
Cc1oc2c(cc(NS(=O)(=O)c3cccs3)c3ccccc32)c1C(=O)OC(C)C | 4 | 92* | 154* | 0 | -1 | 8 | nt | STAT3 act-2=131;NFkB act 2=107;STAT1 act STAT3c=108;AHR act confirm=92*;PXR counter=162*
COc1cc(-c2cc(-c3nnco3)c3ccccc3n2)cc(OC)c1OC | 1 | 27 | 87 | 0 | -1 | -7 | nt
Cc1onc(-c2ccc(Cl)cc2Cl)c1C(=O)/C=C/N(C)C | -5 | -2 | nt | nt | 0 | 2 | nt
COc1ccc(C(c2c(O)ccc3ccccc23)N2CCOCC2)c(OC)c1 (stereo unspecified) | 11 | 25 | 121 | 6.4* | 0 | 74 | i
COc1ccc(NC(=O)/C(Cl)=C(/Cl)S(=O)Cc2ccc(Cl)cc2)cn1 (stereo unspecified) | nt | nt | 79 | 43* | 1 | nt | i
CCc1nnc(NC(=O)c2nc(S(=O)(=O)Cc3ccccc3)ncc2Cl)s1 | -7 | 2 | nt | nt | nt | -18 | nt
Cc1cc(C)nc(SCc2nnc(SCC(=O)Nc3cc(C(F)(F)F)ccc3Cl)o2)n1 | 16 | 1 | 107 | 5.7* | 1 | 10 | i
c1ccc2c(c1)Oc1cccc3cccc-2c13 | -2 | -2 | nt | nt | 0 | -4 | nt
CCOC(=O)C1CCN(c2ccc([N+](=O)[O-])cc2)CC1 | 0 | 3 | 97 | 5.7* | 0 | 14 | i
COc1cc(OC)cc(-c2nc3ccccc3s2)c1 | -12 | 90* | 203* | 0 | 0 | 43 | nt | STAT3 act-2=180*;NFkB act 2=127*;STAT1 act STAT3c=139*;AHR act confirm=107*;PXR counter=11*
SMILES | PolyA inhibitor | AHR act | STAT3 act-1 | Hsp70 act | PERK inhibitor | HSF1 inh | Hsp70 act dose | others
CCCCS(=O)(=O)/C=C\C=C/S(=O)(=O)CCCC | -15 | -1 | 90 | 56* | -2 | -83* | i
O=C(Cc1c[nH]c2ccccc12)Nc1nnc(C2CC2)s1 | 0 | 91* | 137* | 0 | 0 | -3 | nt | STAT3 act-2=168*;NFkB act 2=102;STAT1 act STAT3c=84;AHR act confirm=90*;PXR counter=20*
Cc1ccc(S(=O)(=O)CCC(=O)OCC(=O)Nc2cc(S(=O)(=O)N3CCOCC3)ccc2C)cc1 | -7 | -2 | nt | nt | nt | 1 | nt
CCOC(=O)c1cc(-c2ccccc2C)nn1CC1CC(c2cccnc2)=NO1 (stereo unspecified) | nt | 1 | nt | nt | nt | nt | nt
COc1ccc(C(CNC(=O)c2cc3ccccc3o2)N2CCCCC2)cc1 (stereo unspecified) | 7 | 5 | 96 | 9.3* | 0 | 1 | i
COC(=O)Nc1nc2c(C)cccc2s1 | 9 | 23 | 125 | 0 | 1 | 5 | nt
CCC(C)N(C(=O)CN1C(=O)NC2(CCc3ccccc32)C1=O)C1CCS(=O)(=O)C1 (stereo unspecified) | nt | 10 | nt | nt | nt | nt | nt
COCCN(C(=O)c1snc(C(N)=O)c1N)C(C(=O)NC1CCCCC1)c1ccc(OC)c(OC)c1 (stereo unspecified) | 4 | -3 | nt | nt | nt | 6 | nt
CC1CC(C)CN(C(=O)CSc2nc(Cc3cccs3)nc3ccccc23)C1 (stereo unspecified) | -3 | 2 | 112 | 0 | 0 | 6 | nt
CCC(=O)N1CCN(c2ccc(NC(=O)c3ccc([N+](=O)[O-])o3)cc2Cl)CC1 | -6 | nt | 113 | 43* | 0 | 115 | i
Cc1cc(C)nc(/N=C(\N)Nc2ccc(S(=O)(=O)O)cc2)n1 | 10 | nt | 101 | 0 | 0 | -6 | nt
Cc1ccc(-n2c(Cl)c(Cl)nc(Cl)c2=O)cc1 | nt | 0 | 110 | 6.4* | -1 | nt | i
COC(=O)c1ccc2c(c1)C(C)(C)C(/C=C/c1ccccc1O)=[N+]2C | -25 | 8 | 75 | 8.4* | -1 | 20 | +
O=C(CC1C(=O)NCCN1Cc1cccc(F)c1F)NCCCC1CCCC1 (stereo unspecified) | 19 | 3 | nt | nt | nt | 4 | nt

Screening results deposited in PubChem BioAssay by several laboratories.
